# Screens: PubChem BioAssay, several laboratories
# proCasp3 act – activators of human procaspase-3; P42574; recombinant procaspase-3 D3A, Ac-DEVD-pNA absorbance 405 nm; activation, % at 8.5 µM; 0.11% of 330,000 active;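 active means activation above the mean of all tested compounds plus 3 SD, cut at about 21% in these data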;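 further: 0% = DMSO alone and 100% = DMSO wells spiked with extra 5 µM PC-3 D3A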
# Target sequence (P42574 whole entry D9A/D28A/D175A): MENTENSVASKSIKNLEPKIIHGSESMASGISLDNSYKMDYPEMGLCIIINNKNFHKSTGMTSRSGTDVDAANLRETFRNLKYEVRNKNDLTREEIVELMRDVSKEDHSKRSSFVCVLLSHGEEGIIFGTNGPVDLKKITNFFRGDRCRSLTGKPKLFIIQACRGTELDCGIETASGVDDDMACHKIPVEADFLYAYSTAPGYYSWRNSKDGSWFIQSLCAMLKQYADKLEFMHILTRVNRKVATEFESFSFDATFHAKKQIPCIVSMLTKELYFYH
#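 Technique: 405 nm absorbance of p-nitroaniline, reads at 0 and 120 min; Test system: Procaspase-3 D3A mutant; Incubation: 1 h enzyme-compound preincubation, then 2 h substrate reaction, 25 °C; Repeats: singlicate, each compound tested once; Benchmarks: low control DMSO wells, high control DMSO plus 5 µM PC-3 D3A.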
# CHT inh – human CHT choline transport inhibition | Q9GZV3 | CHT-expressing cells, membrane potential dye, choline response; stronger effect = lower value | B-score at 10 µM | 0.86% of 310,000 active;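 active means B-score over 3 SD under the library average, and starting fluorescence ratio not unusually high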;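 further: choline stimulus applied at its EC90 after an EC20 pre-addition; B-score computed on integrated fluorescence ratio after choline addition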
# procasp7 counter – activates human procaspase-7, counter-screen for procaspase-3 activators; P55210; recombinant procaspase-7, Ac-DEVD-pNA absorbance 405 nm; D23A/D198A/D206A triple mutant, cannot self-cleave; scale: DMSO 0, 5 µM enzyme 100; activation, % at 8.5 µM; 0.093% of 330,000 active; AID 463210;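 active means percent activation above the screen-wide mean plus 3 SD, cut at about 25% in these data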
# Target sequence (P55210 whole entry D23A/D198A/D206A): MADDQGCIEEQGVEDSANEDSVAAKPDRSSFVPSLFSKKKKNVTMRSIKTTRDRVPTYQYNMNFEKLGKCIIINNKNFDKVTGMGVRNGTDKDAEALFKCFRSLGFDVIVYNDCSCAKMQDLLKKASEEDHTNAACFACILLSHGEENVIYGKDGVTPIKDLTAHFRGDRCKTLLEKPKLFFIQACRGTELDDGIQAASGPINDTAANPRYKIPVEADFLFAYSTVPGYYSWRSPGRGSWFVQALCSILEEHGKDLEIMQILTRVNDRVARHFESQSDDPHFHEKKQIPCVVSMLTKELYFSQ
#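 Test system: Procaspase-7 triple mutant (PC-7 D3A). Also added: Ac-DEVD-pNA substrate, 400 µM as added. Schedule: 1 h enzyme–compound preincubation and 2 h substrate reaction, both 25 °C. Signal: p-Nitroaniline absorbance at 405 nm, read at 0 and 120 min. Control set: low DMSO alone, high DMSO plus 5 µM PC-7.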
# CHT PAM – allosteric activators of human choline transporter CHT. B-score at 10 µM. 0.49% of 310,000 active. AID 488977. Q9GZV3. CHT-expressing cells, membrane potential dye, choline EC20; stronger effect = higher value; LV-AA mutant CHT in HEK293 cells;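 active means initial fluorescence not abnormally high and integrated response B-score, plate-corrected, over 3 SD above library mean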
# procasp7 triplic – activates human procaspase-7, counter-screen for procaspase-3 activators. activation, % at 8.5 µM. 210 tested, under 10 active. shares compounds with proCasp3 act. recombinant procaspase-7, Ac-DEVD-pNA absorbance; asp23/198/206-to-Ala mutant, cannot self-cleave. AID 488941;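 active means mean activation above a set limit taken from an earlier procaspase-7 screen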;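 further: 0% = DMSO wells and 100% = DMSO plus 5 µM procaspase-7 enzyme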
# proCasp3 confirm – confirmation of human procaspase-3 activators; shares compounds with proCasp3 act; recombinant PC-3 D3A, Ac-DEVD-pNA absorbance 405 nm; 100% is higher-enzyme control; activation, % at 8.5 µM; 10% of 210 active; AID 488954;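 active means mean activation above a set limit carried over from the earlier primary screen, cut at about 22% in these data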
# * hit, by the source's call; i = inactive; . = no result shown. A selection: hits, their analogues and other compounds. The true share with any hit is near 1.3%.
SMILES,proCasp3 act,CHT inh,procasp7 counter,CHT PAM,procasp7 triplic,proCasp3 confirm
CCOc1ccc(NC(=O)CN(C)C(=O)c2c(C)nn(-c3ccccc3)c2Cl)cc1OCC,-3.1,i,5.2,i,.,.
COc1ccccc1CNC(=O)CS(=O)Cc1nc(-c2ccccc2C)oc1C (stereo unspecified),73.3*,i,-3.5,i,-5.8,1.4
O=C(NC12CC3CC(CC(C3)C1)C2)N(Cc1ccccc1)Cc1ccncc1,58.6*,i,7.2,i,4.1,6.7
Cc1nnc(-c2ccc(Cl)cc2)[nH]c1=O,0.1,i,-1.8,i,.,.
COC(=O)C1=C(NC(=O)c2cccc(OC)c2)CCS1,28.6*,i,24.8,i,2.1,7.6
COc1ccc(C(=O)CCc2ccccc2)c(O)c1,-2.6,i,6.5,i,.,.
Cc1ccc(NS(=O)(=O)c2ccc(-c3cnc(C4CC4)o3)cc2)cc1,-8.2,i,6.0,i,.,.
Cc1c(C)c2ccc(OC(C)C(=O)NCc3ccccn3)cc2oc1=O (stereo unspecified),23.0*,i,-7.3,i,1.7,6.1
COc1ccc(NC(=O)CSCc2cc(=O)n3cc(C)sc3n2)cc1,10.0,i,3.6,i,.,.
CNC(=O)c1c(NC(=O)c2cccc(C)c2)sc2c1CCC2,28.9*,i,-226.4,i,-3.0,-1.8
CCN(C(=O)c1cnc(OC)cc1C(F)(F)F)c1ccc(Cl)cc1,27.1*,i,-4.3,i,2.6,5.2
Cc1ccc2nc(CSc3nc(C)cc(C)c3C#N)[nH]c2c1,69.0*,i,7.3,i,-20.1,-10.9
CCCNC(=O)c1ccc2c(=O)c(O)c(-c3ccc(OC)cc3)[nH]c2c1,118.8*,i,-2.0,i,-1.8,0.5
Cn1cc(/C=C2\SC(=O)N(c3ccc(O)cc3)C2=O)c2ccccc21,1.9,i,8.9,i,.,.
O=C1COC(c2ccccc2)=CN1Cc1ccccc1,-1.2,i,-3.1,i,.,.
COCCN(C(=O)COC(=O)c1ccc(C=O)cc1)c1c(N)n(Cc2ccccc2)c(=O)[nH]c1=O,-8.5,i,13.3,i,.,.
N#Cc1cc(S(=O)(=O)c2ccc(Cl)cc2)c(N)[nH]c1=O,23.1*,i,21.0,i,-20.2,-14.8
Cc1sc2ncnc(SCC(=O)Nc3ccc(S(=O)(=O)N4CCOCC4)cc3)c2c1C,22.6*,.,3.7,.,-0.2,2.1
Cc1cc2c3nonc3ccc2n1-c1ccccc1,25.1*,i,20.0,i,-21.6,-13.2
CCC(=O)NC(=S)Nc1cccc(NC(=O)c2ccccc2Cl)c1,0.0,i,-13.9,i,.,.
Cc1sc(NC(=O)CCCC(=O)O)c(C#N)c1C,21.8*,i,-7.7,i,-7.0,-0.9
Cc1cc(C(=O)Nc2ccc([N+](=O)[O-])cn2)cs1,-0.5,i,-10.6,i,.,.
CC12CCC(=O)N1C(C(=O)Nc1nc(-c3cc(F)ccc3F)cs1)CS2 (stereo unspecified),0.4,i,3.2,i,.,.
Cc1cc(C)cc(C(=O)Nc2c3c(nn2C(C)(C)C)CS(=O)(=O)C3)c1,21.8*,i,1.7,i,0.4,5.5
COc1cccc(OCCN2CCN(c3ncnc4c3cnn4-c3ccccc3)CC2)c1,26.8*,i,3.4,i,2.6,2.5
SMILES,proCasp3 act,CHT inh,procasp7 counter,CHT PAM,procasp7 triplic,proCasp3 confirm
COc1ccc(C2=C/C(=C\c3cccc(OC(C)=O)c3)C(=O)O2)cc1,35.0*,i,-12.8,i,-34.2,-12.8
CCCn1c2ccccc2c2nnc(SCC(=O)Nc3nnc(CC(=O)OCC)s3)nc21,84.3*,i,7.9,i,2.9,4.0
Cc1c(CC(=O)NCC(=O)N[C@H](Cc2ccccc2)C(=O)O)c(=O)oc2cc(O)ccc12,25.2*,i,19.4,i,-20.6,-12.9
N#Cc1cnn2ccc(-c3ccc4c(c3)CCC4)nc12,9.8,i,0.0,i,.,.
Cc1ccc(S(=O)(=O)c2cc3ccccc3nc2N)cc1,23.6*,i,2.3,i,6.6,-1.1
CCCCCOc1ccc(NC2=CC(=O)CCC2)cc1,23.8*,i,21.2,i,0.2,4.5
CCCCC(=O)Nc1cc(Cl)ccc1C(=O)O,2.5,i,2.5,i,.,.
Cc1ccc(NC(=O)C2CC2c2ccccc2)c([N+](=O)[O-])c1 (stereo unspecified),-1.2,i,1.0,i,.,.
O=C1CN(C(=O)COC(=O)CCc2ccccc2O)c2ccccc2N1,5.0,.,1.8,.,.,.
O=C(CN1CCCCCC1)Nc1ccc(Cl)cn1,-9.8,i,-1.9,i,.,.
CNc1ccccc1C(=O)OCC(C)=O,21.7*,i,22.5,i,17.4,24.2*
Cc1c(CCC(=O)NC2CC2)c(=O)oc2cc(O)ccc12,22.9*,i,16.6,i,-20.7,-12.6
CCC(C(=O)NCCCN(CC)Cc1ccccc1)n1nc(C)c2sc3ccccc3c2c1=O (stereo unspecified),-8.8,i,5.6,i,.,.
CCC(=O)Nc1nc(=S)ss1,-11.1,i,-15.8,i,.,.
CCc1nnc(NC(=O)CSc2nc(C)cs2)s1,-2.8,i,-2.5,i,.,.
Cc1c(C#N)c(=O)oc2ccc3ccccc3c12,25.8*,i,18.9,i,-22.3,-12.0
O=C(N/N=C/c1ccc(O)cc1O)c1ccc(CN2C(=O)c3cccc4cccc2c34)cc1,23.4*,i,24.4,i,11.8,20.7
COc1cccc(NC(=O)CSc2nnc(-c3ccoc3C)n2C)c1,1.4,i,4.6,i,.,.
Cc1cc2nc(-c3ccccc3)cc(=O)n2[nH]1,22.7*,i,2.8,i,-0.2,2.6
O=C(C1CCN(S(=O)(=O)c2ccccc2F)CC1)N1CCc2ccccc2C1,10.6,i,-1.0,i,.,.
COc1ccc(S(=O)(=O)N2CC(=O)Nc3ccccc32)cc1,-3.3,i,-1.2,i,.,.
Cc1ccc(S(=O)(=O)CC(=O)Nc2cccc(C)n2)cc1,23.2*,i,5.2,i,2.5,4.7
CCOC(=O)c1ccccc1NC(=O)COC(=O)CN1C(=O)C2CC=CCC2C1=O (stereo unspecified),-1.1,i,-2.1,i,.,.
N=c1oc2ccccc2cc1-c1nc(-c2ccccc2)cs1,43.3*,i,20.6,i,-21.1,-14.8
CCOc1ccc(C(=O)C[n+]2ccc(C(=O)NCc3ccccc3)cc2)cc1,32.7*,i,6.6,i,5.2,6.6
CCSc1nnc2ccc(-c3ccco3)nn12,8.0,i,1.2,i,.,.
